Test results as given in ChEMBL document CHEMBL1147229, “Isolation and characterization of new epothilone analogues from recombinant Myxococcus xanthus fermentations” (J Nat Prod, 2003).

How the values were obtained:
Type in all cases: functional, cell-based
SF-268 = assay: Cytotoxicity against human SF268 cells after 3 days by SRB assay; details: SF-268, 72 h
Summary of the method: (§1)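 Cells kept in RPMI-1640 with 2 mM L-glutamine, 25 mM HEPES and 10% FBS at 37 °C, 5% CO2. Seeding per well: MCF-7 5000, NCI/ADR 7500, NCI-H460 5000, SF-268 7500; 24 h adherence. Compound at 0.001 to 1000 nM, triplicate wells, 3 days. TCA fixation 1 h at 4 °C, 0.2% SRB 20 min, bound dye extracted in 10 mM Tris, absorbance at 515 nm.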

MCF7 = assay: Cytotoxicity against human MCF7 cells after 3 days by SRB assay; details: MCF7, 72 h; summary of the method: as §1
NCI-H460 = assay: Cytotoxicity against human NCI-H460 cells after 3 days by SRB assay; details: NCI-H460, 72 h; summary of the method: as §1
[1] = Cytotoxicity against human NCI/ADR cells after 3 days by SRB assay; details: NCI/ADR-RES, 72 h; summary of the method: as §1

Work on `CC1=C/C[C@@H](/C(C)=C/c2csc(C)n2)OC(=O)C[C@H](O)C(C)(C)C(=O)[C@H](C)[C@@H](O)[C@@H](C)C\C=C\1` yielded an IC50 (SF-268) of 92 nM, an IC50 (MCF7) of 47 nM and an IC50 (NCI-H460) of 47 nM. It also gave an IC50 [1] of 250 nM.

For `C/C1=C/C[C@@H](/C(C)=C/c2csc(C)n2)OC(=O)C[C@H](O)C(C)(C)C(=O)[C@H](C)[C@@H](O)[C@@H](C)C(=O)CC1`, the IC50 (SF-268) was > 1000 nM, the IC50 (MCF7) was 500 nM and the IC50 (NCI-H460) was > 1000 nM. The IC50 [1] was > 1000 nM.

`C/C(=C\c1csc(C)n1)[C@@H]1C/C=C\CCC[C@H](C)[C@H](O)[C@@H](C)C(=O)C(C)(C)[C@@H](O)CC(=O)O1` [EPOTHILONE C] gave an IC50 (SF-268) of 340 nM, an IC50 (MCF7) of 97 nM and an IC50 (NCI-H460) of 280 nM. The IC50 [1] was 310 nM.

Molecule `CC1=C/C[C@@H](/C(C)=C/c2csc(C)n2)OC(=O)C[C@H](O)C(C)C(=O)[C@H](C)[C@@H](O)[C@@H](C)C\C=C\1` (stereo not given in full) has an IC50 (SF-268) of 390 nM, an IC50 (MCF7) of 250 nM and an IC50 (NCI-H460) of 345 nM. It also gave an IC50 [1] of 395 nM.

`C/C1=C/C[C@@H](/C(C)=C/c2csc(C)n2)OC(=O)C[C@H](O)C(C)(C)C(=O)[C@H](C)[C@@H](O)[C@@H](C)CCC1` [EPOTHILONE D] gave an IC50 (SF-268) of 18 nM, an IC50 (MCF7) of 16 nM and an IC50 (NCI-H460) of 30 nM. The IC50 [1] was 44 nM.
